We go through 5 compounds from PubChem BioAssay AID624204 (Sanford-Burnham Center for Chemical Genomics, 2012).

Usually inhibition stands for the change of the read-out against control, counted positive when it falls.

Hit rate of the full screen: of about 360,000 compounds, about 770 (0.21%) were called active.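 How the source made its calls: active means inhibition at least 30% at 10 µM, raw YFP signal under a set limit, fluorescence ratio 0.5 to 1.5; inactive means the rest.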 Shown is part of a subset that was picked to be rich in actives.

Sentrin-specific protease 1 (Homo sapiens), sequence (Q9P0U3 419-644 limits assumed): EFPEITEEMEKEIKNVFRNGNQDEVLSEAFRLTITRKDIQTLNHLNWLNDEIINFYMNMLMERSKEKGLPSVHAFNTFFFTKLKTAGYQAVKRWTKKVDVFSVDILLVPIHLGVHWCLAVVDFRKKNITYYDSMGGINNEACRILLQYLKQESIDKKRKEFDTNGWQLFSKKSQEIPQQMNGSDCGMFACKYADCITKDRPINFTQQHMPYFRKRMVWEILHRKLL

The assay has as its target Sentrin-specific protease 1 (Homo sapiens) (UniProt Q9P0U3). Briefly: human SENP1 catalytic domain inhibitors, primary screen, biochemical, FRET, uHTS (AID 624204).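 Further: 0% = enzyme with DMSO and 100% = no enzyme wells.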 Particulars: recombinant SENP1 catalytic domain, CyPet-SUMO1-YPet FRET cleavage; at 10 µM; hits give high values. A digest of the protocol:
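Test system: hSENP1 catalytic domain, recombinant; Amount: 20 pM final SENP1 enzyme; Medium: Tris pH 8 buffer plus EDTA, NaCl, BME, BSA, NP40, catalase; Schedule: 50 min enzyme reaction, room temperature, light-protected; Technique: FRET fluorescence in CFP and YFP emission channels; Controls: no-enzyme wells low, DMSO-plus-enzyme wells high control.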
In the case of `O=C1N=c2ccccc2=C/C1=C\c1c(O)[nH]c(=S)[nH]c1=O`, the inhibition was -11.3% (inactive).
On to `CCCOC(=O)C1C2c3ccccc3C(c3ccccc32)C1C(=O)O` (stereo not given), for which the inhibition was -1.79% (inactive).
With `COc1ccccc1N=Nc1c(O)[nH]c(=S)[nH]c1=O`, the inhibition is 48.9% (active).
Turning to `CC(CC(C#N)(c1ccccc1)c1ccccc1)N1CCCCC1` (stereo not given), the inhibition is 1.04% (inactive).
On to `CCOCCc1c(O)[nH]c(=S)[nH]c1=O`, for which the inhibition was -0.672% (inactive).
